From ChEMBL document CHEMBL1158344, “Synthesis and antinociceptive activities of some pyrazoline derivatives” (Eur J Med Chem, 2009)

Assays:
Mus musculus [1] = experiment: Antinociceptive activity in Swiss albino mouse assessed as protection against acetic acid-induced writhing at 10 mg/kg, ip administered 30 mins before acetic acid challenge; assay type: functional; settings: route intraperitoneal
How it was run: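 Mice (n = 7) were given the compound i.p. in sunflower oil vehicle, then 0.6% acetic acid i.p. (10 mL/kg) 30 min later. Abdominal contractions and stretches were counted for 10 min, starting 5 min after the acid. % protection = [(control mean − treated mean)/control mean] × 100. Values are mean ± SEM.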

Mus musculus [2] = experiment: Analgesic activity in Swiss albino mouse assessed as analgesia at 10 mg/kg by hot plate method; assay type: functional
How it was run: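 Mice (n = 7) were dosed with the test compound in sunflower oil vehicle. Thirty minutes later each mouse was placed on a hot plate at 55 ± 1.0 °C. Latency to forepaw licking or jumping out of the glass beaker was recorded, with a 30 s cut-off. Values are mean ± SEM % analgesia.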

Mus musculus [3] = experiment: Antinociceptive activity in Swiss albino mouse assessed as protection against acetic acid-induced writhing at 100 mg/kg, ip administered 30 mins before acetic acid challenge; assay type: functional; settings: route intraperitoneal
How it was run: (§1)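 Mice, n = 7 per group, received sunflower oil vehicle or compound at 100 mg/kg ip. 30 min later they were given 0.6% acetic acid ip at 10 mL/kg. Abdominal contractions and stretches were counted over 10 min, starting 5 min after the acetic acid. In naloxone groups, naloxone was given 15 min before compound. % protection = [(control mean − treated mean)/control mean] × 100.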

Mus musculus [4] = species on record: Mus musculus; experiment: Neurological deficit effect in Swiss albino mouse assessed as effect on motor coordination by measuring fall latency by Rota rod test; settings: in vivo
How it was run: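 Mice were trained for three consecutive days on a Rota-Rod at 16 rev/min, and only those staying on longer than 180 s were used. Each mouse was tested on the rod 5 min after the hot plate test, and the latency to fall was recorded.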

Mus musculus [5] = experiment: Antinociceptive activity in 5 mg/kg naloxone pretreated Swiss albino mouse assessed as protection against acetic acid-induced writhing at 100 mg/kg, ip administered 30 mins before acetic acid challenge; assay type: functional; how it was run: as §1
Mus musculus [6] = experiment: Toxicity in Swiss albino mouse assessed as mortality at 100 mg/kg; assay type: organism-based; design: dose 100 mg/kg; settings: in vivo
Mus musculus [7] = experiment: Analgesic activity in 5 mg/kg naloxone pretreated Swiss albino mouse assessed as analgesia at 100 mg/kg by hot plate method; assay type: functional
How it was run: (§2)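 Mice, n = 7 per group, were placed one at a time on a hot plate held at 55 ± 1.0 °C. Latency to forepaw licking or to jumping out of the glass beaker was recorded, with a cut-off of 30 s. Latency was read 30 min after compound at 100 mg/kg or sunflower oil vehicle. In naloxone groups, naloxone 5 mg/kg ip was given 15 min before compound. Results are reported as % analgesia, mean ± SEM.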

Mus musculus [8] = experiment: Analgesic activity in Swiss albino mouse assessed as analgesia at 100 mg/kg by hot plate method; assay type: functional; how it was run: as §2

Compound	Activity (Mus musculus [1])	Activity (Mus musculus [2])	Activity (Mus musculus [3])	Activity (Mus musculus [4])	Activity (Mus musculus [5])	Activity (Mus musculus [6])	Activity (Mus musculus [7])	Activity (Mus musculus [8])
CN1CC[C@]23c4c5ccc(O)c4O[C@H]2[C@@H](O)C=C[C@H]3[C@H]1C5 [MORPHINE]	87.45%	92.9%	–	–	–	–	–	–
Cc1ccc(C2=NN(C(=O)CSc3nc4ccccc4[nH]3)C(c3ccccc3)C2)cc1C (stereo not drawn)	–	–	97.67%	Non-toxic	19.07%	Non-toxic	-0.58%	82.5%
COc1ccc(C2CC(c3ccccc3)=NN2C(=O)CSc2nc3ccccc3[nH]2)cc1 (stereo not drawn)	–	–	97.21%	Non-toxic	22.32%	Non-toxic	-1.34%	60.6%
O=C(CSc1nc2cc(Cl)ccc2o1)N1N=C(c2ccccc2)CC1c1ccccc1 (stereo not drawn)	–	–	57.72%	Non-toxic	7.44%	Non-toxic	-1.32%	59.7%
O=C(CSc1nc2ccccc2[nH]1)N1N=C(c2ccccc2)CC1c1ccccc1 (stereo not drawn)	–	–	85.13%	Non-toxic	12.56%	Non-toxic	-1.5%	61.9%
Cc1ccc(C2=NN(C(=O)CSc3nc4cc(Cl)ccc4o3)C(c3ccccc3)C2)cc1C (stereo not drawn)	–	–	98.14%	Non-toxic	21.39%	Non-toxic	-0.97%	72.6%
COc1ccc(C2CC(c3ccccc3)=NN2C(=O)CSc2nc3cc(Cl)ccc3o2)cc1 (stereo not drawn)	–	–	43.32%	Non-toxic	5.58%	Non-toxic	-2.95%	47.7%
